This series in a line: Toxicity liver stage against HepG2, at 10uM. It counts as cell-based. Conditions: human, HepG2-A16-CD81EGFP cells; read-out: INHIBITION
Also noted: test concentration 10 uM, cell line HepG2-A16-CD81EGFP. The method in brief:
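Uninfected HepG2-A16-CD81EGFP cells, 3 × 10^3 per well, 1536-well, plated on prespotted compound at 10 μM final, parasite-free screening media added to match infected plates; puromycin 10 μM positive, DMSO 0.5% negative; run in parallel with 48 h PbLuc assay at 37 °C, 5% CO2; viability by CellTiter-Glo luminescence, normalized to controls.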
As to `c1ccc(NC[C@@H]2CCC[C@@H]3CN(c4ncccn4)C[C@@H]32)nc1`, the cytotoxicity at 10 µM is -106%. The value for `O=C(Nc1cccnc1)C1=Cc2ccccc2OC1` was 4.19%; that for `c1ccc(CCN2CCOC(CNc3cccnn3)C2)nc1` (stereo unspecified) was -1.56%. With `Cc1ccc(-c2noc(C3CCN3C(=O)c3ccc(=O)[nH]n3)n2)s1` (stereo unspecified) the figure was 7.53%; with `CCc1ccc2c(c1)C(CCNC(=O)CSC(F)(F)F)C(=O)N2` (stereo unspecified), -45.5%; with `O=c1[nH]nc2c(N3CCCCCC3)nccn12`, 10.5%. The value for `Cc1nc(CNC(=O)c2oc3ccccc3c2CN(C)C)oc1C` was 9.46%. For the compound `CN1C(=O)CC(c2cnn(C)c2)C12CCN(C(=O)c1ccc[nH]1)CC2` (stereo unspecified), the cytotoxicity at 10 µM was determined as 6.74%. With `COc1c(NS(=O)(=O)c2ccc(C)c(C)c2)c(C)nn1C` the figure was 3.73%; with `Fc1ccc(-c2nnc(CN3CCn4c(nnc4C4CC4)C3)o2)cc1`, 0.577%; with `Cc1csc2c(C3CCN(C(=O)Cn4cncn4)CC3)nc(C)n12`, 6.28%.

As for `CCc1nc(CC(=O)N2CCn3c(CC)nnc3C2)cs1`, the cytotoxicity at 10 µM was -11.4%.

Regarding `c1csc(-c2noc(CC3CCCO3)n2)c1` (stereo unspecified), the cytotoxicity at 10 µM is -3.37%.

Take `C[S+]([O-])c1cccc(NC(=O)N[C@H](CCO)c2ccccc2)c1` (stereo partly specified): the cytotoxicity at 10 µM was -3.13%. Turning to `N#Cc1ccc(C(=O)N2CCC(Oc3ccc(C#N)cn3)CC2)cc1`, the cytotoxicity at 10 µM turned out to be 7.92%. The value for `Cc1nc(C(=O)N(C)CC2CCCO2)nn1-c1ccccc1C(C)C` (stereo unspecified) was -3.62%; that for `CN(Cc1cncnc1)[C@@H]1CN(Cc2ccco2)C[C@@H]2CCCO[C@@H]21` was -1.6%; that for `NC(=O)Cn1cnc2nc3n(c2c1=O)CCC3` was 2.96%. `Cc1ccc(CN2CC[C@H]3OCC[C@@H](C(=O)N4CCCCO4)[C@@H]3C2)o1`: the cytotoxicity at 10 µM came to 3.54%. For `Cc1nc(C)n(CC2CCCN(c3ccnc(-c4ccccc4)n3)C2)n1` (stereo unspecified), the cytotoxicity at 10 µM worked out at 39.4%.

Regarding `CCN1C(=O)CC(c2ccccc2)C12CCN(CC1CCOCC1)CC2` (stereo unspecified), the cytotoxicity at 10 µM was determined as 3.06%. As to `Cn1cc(N)c(-c2nnc3n2CCCC3)n1`, the cytotoxicity at 10 µM was -6.83%. The value for `COc1ccccc1CC(=O)N1CCCC1Cn1nc(C)cc1C` (stereo unspecified) was -9.37%; that for `CC(C)c1nc(C2CCCN(C(=O)c3ccc4c(c3)COC4)C2)no1` (stereo unspecified) was -7%; that for `CC(NCC1CCN(CCO)CC1)c1ccc(F)c(Cl)c1` (stereo unspecified) was -9.04%. As for `CC(CNC(=O)NCc1ccco1)N1CCc2sccc2C1` (stereo unspecified), the cytotoxicity at 10 µM was -11.5%. With `CN(C)C(=O)CCNC(=O)Nc1sc2ccccc2c1Cl` the figure was 6.14%; with `CS(=O)(=O)N1CCC(CNc2c(Cl)cccc2C#N)CC1`, -6.67%. With `CN1CCN(CC(NCc2ccc(F)c(F)c2)c2ccccc2)CC1` (stereo unspecified), the cytotoxicity at 10 µM was -10%. The value for `Cc1cccc(-c2nc(C)nn2CC(=O)NC(C)C2CC2)c1` (stereo unspecified) was -0.502%; that for `Cc1nnc(NC(=O)CN2CCOC(Cn3cccn3)C2)s1` (stereo unspecified) was -7.44%; that for `COC(=O)CN1Cc2cc3c(cc2NCCC1=O)OCO3` was -8.1%. With `O=C(c1ccc2c(c1)OCO2)N1CCCSCC1CN1CCCC1` (stereo unspecified) the figure was 6.95%; with `Cc1cc(C(=O)Nc2ccc(OCC3CCOCC3)cc2)[nH]n1`, -7.04%; with `CN1C(=O)C(c2cccnc2)CC12CCN(C(=O)c1cccn1C)CC2` (stereo unspecified), -16.4%. The value for `COc1ccc(Cl)cc1CCNC(=O)NCc1cnn(C)c1C` was 3.87%. With `COCCNC(=O)NC1(c2nc(C)no2)CCCCC1`, the cytotoxicity at 10 µM turned out to be 1.56%. The value for `Cc1ccc(C(=O)N2CC[C@@H]3[C@H]2CCC(=O)N3CC2CC2)o1` was -0.419%; that for `Cn1cc(CN2CC[C@@H]3[C@@H]2CCN3C(=O)Cc2cccc(F)c2)cn1` was -80%; that for `CC(C)CCN1CC2(CCN(C(=O)C3(C)CC3)CC2)OC1=O` was 1.84%. The value for `CN1CCOC(CNC(=O)Cc2ccccc2F)C1` (stereo unspecified) was -3.87%; that for `Cc1cccc(OCCN2CCN(Cc3cnn(CCO)c3)CC2)c1` was -5.16%.

As to `Cc1nc([C@@H]2C[C@H]3CN(Cc4scnc4C)C[C@H]3O2)no1`, the cytotoxicity at 10 µM was -127%. With `CN1N=C(C(=O)N2CCCC(n3ccnc3)C2)CCC1=O` (stereo unspecified) the figure was -13.2%; with `C=C(C)COc1cccc(CNCCc2c[nH]cn2)c1`, 8.95%; with `Cc1ccc(Oc2nccnc2C2CCN(C(=O)C(C)(C)N)CC2)cc1`, -7.86%. The value for `COc1ccccc1N1CCN(c2nc(N)nc3[nH]cnc23)CC1` was 2.77%; that for `O=C(NCc1ccccn1)[C@H]1COC[C@H]2CN(c3ncccn3)C[C@H]21` was 9.19%.

In the case of `C[C@@H]1CN(C2CCN(c3ccccc3F)CC2)CC[C@]1(C)O`, the cytotoxicity at 10 µM is -5.32%. With `O=C(NCC1CC1)[C@H]1C[C@H]2OCC[C@H]2N(CCc2ccccc2)C1` the figure was 3.86%; with `Cc1[nH]c2c(C)ccc(C)c2c1CC(=O)NCC(O)c1cccnc1` (stereo unspecified), -2.11%; with `O=C(NCCOc1cccc(Cl)c1Cl)N1CCC2(CC1)OCCO2`, -3.36%. The value for `CN1CCC(c2cncc(N(C)C)n2)CC1` was -11.5%; that for `CN1C(=N)NC(=O)/C1=C\c1ccc(-c2ccc(F)cc2)o1` was 13.5%; that for `O=C(CC1COCCN1)N1CCC(N2CCc3ccccc3C2)CC1` (stereo unspecified) was -176%. Take `CC(C(=O)Nc1ccc(N2CCCC2)nc1)n1cncn1` (stereo unspecified): the cytotoxicity at 10 µM was -6.19%. With `COc1nc2c(cc1C(=O)NCCc1nc3ccccc3s1)CCC2` the figure was 5.79%; with `Cc1cc(C)c2nc(C)cc(C(=O)NC(C)c3nnn[nH]3)c2c1` (stereo unspecified), 7.24%; with `Cn1cccc1C(=O)N1CCC2(CC1)CN(S(C)(=O)=O)c1ccccc12`, 4.73%. With `COc1cccc2c1N(S(=O)(=O)c1cc(C(=O)O)cs1)CCC2` the figure was -1.95%; with `CCOC(=O)C1CCN(c2nccc(-n3nc(C)cc3C)n2)CC1`, -8.99%.

For `CC(C(=O)N1CCN(c2ccccc2)CC1)n1cc(Br)cn1` (stereo unspecified), the cytotoxicity at 10 µM turned out to be 7.47%. As to `CC(=O)N1CC2(CCN(C(=O)CO)CC2)c2cc(C)ccc21`, the cytotoxicity at 10 µM was determined as 9.37%.

With `CCN(C(=O)CN1CCC(c2n[nH]c(C3CC3)n2)CC1)C1CC1`, the cytotoxicity at 10 µM was -2.07%. The value for `Cc1ccc(CN2CC[C@H]3OCC[C@@]3(C(=O)N3CCCO3)C2)s1` was 2.08%; that for `O=C(CC1CCC2(CC1)CCN(Cc1cccnc1)CC2)N1CC=CC1` was -2.13%. With `COc1ccc(C(=O)N2CCN(c3cc(CCN)nc(C)n3)CC2)cc1` the figure was -8.56%. For `O=C(C[C@@H]1COC[C@H]2CN(Cc3ccc(F)cc3)C[C@@H]12)N1CCOCC1`, the cytotoxicity at 10 µM is 7.75%. For `Cn1cc(C2CC(=O)NC23CCN(C(=O)c2cccnc2)CC3)cn1` (stereo unspecified), the cytotoxicity at 10 µM is -79.7%. With `Cc1noc(C(C)C)c1C(=O)NCC(c1ccsc1)N(C)C` (stereo unspecified) the figure was -5.18%.

`CCOCCS(=O)(=O)Cc1ccn(-c2cccc(F)c2)n1`: the cytotoxicity at 10 µM was determined as 4.48%.

With `CCN1CC(CN2CCOCC2)Oc2ncccc2C1=O` (stereo unspecified), the cytotoxicity at 10 µM was -1.1%. On to `Cc1cc(C)n(CC(C)CNC(=O)NCc2ccco2)n1` (stereo unspecified), for which the cytotoxicity at 10 µM is -2.58%. With `CC(Cn1cc(Br)cn1)C(=O)Nc1ccncc1` (stereo unspecified) the figure was -2.82%. As to `CC(C)c1ncc(CN2CCCC(CO)C2)cn1` (stereo unspecified), the cytotoxicity at 10 µM was -1.49%. With `C[C@@H](NC(=O)c1cnccn1)c1c(-c2ccc(Cl)cc2)noc1C(=O)O` the figure was 4.26%; with `CC(C)OCCOCc1cccc(NC(=O)NCc2ccccn2)c1`, -2.35%. With `COc1cc(C(=O)N2CCCS2(=O)=O)ccc1C` the figure was 2.72%; with `CCc1n[nH]c(C2CN(CCCS(C)(=O)=O)CCO2)n1` (stereo unspecified), -3.48%; with `C=C(C)CN1CCOC(Cn2cncn2)C1` (stereo unspecified), -52%. With `CCN(Cc1noc(CC(C)C)n1)Cc1ccccc1C` the figure was -50.8%; with `Cc1cccc(-c2ncc(CNC(C)Cc3ncccc3C)cn2)c1` (stereo unspecified), -13.2%. Consider `Cc1nc(CN2CCN(C(=O)NC(C)Cn3ccnc3)CC2)cs1` (stereo unspecified), for which the cytotoxicity at 10 µM was -5.28%.

For `Cc1c(C)n(-c2ccccn2)c2nc3c(c(N)c12)CCCCC3`, the cytotoxicity at 10 µM was 6.1%. The value for `Cc1ccc(S(C)(=O)=O)cc1C(=O)NS(=O)(=O)c1cccs1` was 0.532%. With `Cc1ccc(CN2CCCC23Cc2ccccc2CNC3=O)cc1` (stereo unspecified) the figure was 8.82%; with `CCCS(=O)(=O)N1CCN(CCCO)CC1`, 5.96%. The value for `Cc1cc(C)n(C2CCN(Cc3nc4ccccc4n3C)CC2)n1` was 1.64%; that for `COc1ccc(-c2nc(CN3CCCC(OC)C3)c(C)o2)c(F)c1` (stereo unspecified) was -37.8%. For `CC(C)NC(=O)NCc1cc(-c2cccc(Cl)c2)nn1C`, the cytotoxicity at 10 µM was determined as 3.66%. With `Cc1nc(CNCc2ccc(N3CCC(CO)CC3)nc2)cs1` the figure was 1.58%; with `COC(=O)CNC(=O)c1sc(-c2ccc(Cl)s2)nc1C`, -5.63%; with `COc1ccc(CNC(Cc2ccsc2)c2ccc(C)cn2)c(OC)c1` (stereo unspecified), 6.36%. The value for `Cc1ncc(-c2ccnc(SCCN)n2)c(-c2ccco2)n1` was -14.8%; that for `CCc1nccn1CCC(=O)N1CCOC(c2ccc(F)cc2)C1` (stereo unspecified) was -12.5%; that for `Cn1nccc1C(=O)N1CCC(c2ncc(Cl)cc2S(C)(=O)=O)CC1` was 7.91%.

(Values after ChEMBL document CHEMBL4513216, “Probing the Open Global Health Chemical Diversity Library for Multistage-Active Starting Points for Next-Generation Antimalarials” (ACS Infect Dis, 2020).)
